Results: ChEMBL document CHEMBL1141070, “Synthesis and biological activity of flurbiprofen analogues as selective inhibitors of beta-amyloid(1)(-)(42) secretion” (J Med Chem, 2005)

Key:
Cytochrome P450 3A4 [1] = molecular target: T1, Cytochrome P450 3A4 (Homo sapiens, UniProt P08684); assay: Inhibition of cytochrome P450 3A4 at 100 uM; activation observed; assay type: ADME
In short: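 Supersome microsomes from baculovirus-insect cells expressing human CYP1A2, 2C9, 2C19, 2D6 or 3A4 were used with isoform-specific fluorogenic substrates. Compounds were serially diluted with an NADP⁺/glucose-6-phosphate regenerating system in 0.35 M potassium phosphate, pH 7.4. Plates were prewarmed 10 min at 37 °C, reactions stopped with acetonitrile/Tris, and fluorescence read. IC50 was obtained by nonlinear regression.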

[2] = molecular target: T2, Prostaglandin G/H synthase 1 (Rattus norvegicus) (UniProt Q63921); assay: Percent inhibition against cyclooxygenase-1 at 100 uM in rat blood
T2 sequence (whole entry): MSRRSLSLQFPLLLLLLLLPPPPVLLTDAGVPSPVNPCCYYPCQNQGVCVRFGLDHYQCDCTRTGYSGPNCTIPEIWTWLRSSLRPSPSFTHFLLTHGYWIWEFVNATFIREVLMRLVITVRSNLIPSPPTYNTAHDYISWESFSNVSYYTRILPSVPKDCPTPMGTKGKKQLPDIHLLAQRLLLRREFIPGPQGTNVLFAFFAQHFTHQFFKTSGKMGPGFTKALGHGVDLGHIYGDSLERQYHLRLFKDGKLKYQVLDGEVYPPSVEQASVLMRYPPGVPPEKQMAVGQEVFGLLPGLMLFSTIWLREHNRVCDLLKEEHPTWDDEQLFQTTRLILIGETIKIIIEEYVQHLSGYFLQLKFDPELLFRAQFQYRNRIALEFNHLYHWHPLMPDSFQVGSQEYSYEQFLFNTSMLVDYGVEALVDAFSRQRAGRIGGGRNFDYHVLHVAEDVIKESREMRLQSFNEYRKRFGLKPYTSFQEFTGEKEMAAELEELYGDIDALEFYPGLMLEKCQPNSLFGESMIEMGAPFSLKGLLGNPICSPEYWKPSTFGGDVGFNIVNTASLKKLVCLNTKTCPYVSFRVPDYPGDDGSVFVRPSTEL
In short: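 Fresh rat whole blood preincubated 1 h at 37 °C with compound (100 μM) or DMSO (0.3% final). Stimulated 30 min with A23187 calcium ionophore; plasma thromboxane B2 measured by radioimmunoassay.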

[3] = molecular target: T3, Amyloid-beta precursor protein (Homo sapiens, UniProt P05067); details: at 100 µM
Target sequence in this assay (P05067 whole entry): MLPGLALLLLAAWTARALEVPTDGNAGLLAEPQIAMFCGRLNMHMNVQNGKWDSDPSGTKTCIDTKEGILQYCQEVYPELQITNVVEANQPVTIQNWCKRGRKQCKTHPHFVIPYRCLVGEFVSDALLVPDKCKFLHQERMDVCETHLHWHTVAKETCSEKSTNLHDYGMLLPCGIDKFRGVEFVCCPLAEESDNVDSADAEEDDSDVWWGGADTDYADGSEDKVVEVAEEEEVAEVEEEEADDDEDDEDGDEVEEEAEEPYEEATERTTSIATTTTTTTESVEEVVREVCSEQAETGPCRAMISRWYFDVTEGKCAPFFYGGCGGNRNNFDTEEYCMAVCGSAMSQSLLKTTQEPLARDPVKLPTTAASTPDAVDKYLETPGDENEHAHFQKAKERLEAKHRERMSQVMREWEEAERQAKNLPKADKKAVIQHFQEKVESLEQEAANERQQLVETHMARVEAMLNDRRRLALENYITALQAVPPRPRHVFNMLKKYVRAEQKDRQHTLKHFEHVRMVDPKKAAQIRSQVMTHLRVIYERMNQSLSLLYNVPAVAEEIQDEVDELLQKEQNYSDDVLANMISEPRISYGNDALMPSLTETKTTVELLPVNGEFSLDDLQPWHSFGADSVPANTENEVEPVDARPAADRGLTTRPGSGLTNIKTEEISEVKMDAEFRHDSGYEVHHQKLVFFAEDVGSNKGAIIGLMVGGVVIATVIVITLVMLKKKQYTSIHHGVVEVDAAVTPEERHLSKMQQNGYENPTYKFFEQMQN

[4] = Total body clearance after administration to rats at a dose of 0.5 mg/kg intravenously; assay type: ADME, organism-based; set-up: dose 0.5 mg/kg, route intravenous; details: rat, in vivo, iv
[5] = Elimination phase half-life after administration to rats at a dose of 0.5 mg/kg intravenously; assay type: ADME, organism-based; set-up: dose 0.5 mg/kg, route intravenous; details: rat, in vivo, iv
[6] = Maximum time corresponding to maximum concentration after administration to rats at a dose of 2.5 mg/kg orally; assay type: ADME, organism-based; set-up: dose 2.5 mg/kg, route oral; details: rat, in vivo, po
[7] = Absolute oral bioavailability after administration to rats at a dose of 2.5 mg/kg orally; details: rat, in vivo
Caco-2 = assay: Permeability in the Caco-2 cell; high absorption; assay type: ADME, cell-based; details: human
In short: (§1)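 Caco-2 monolayers on polycarbonate Transwell inserts, 2 h at 37 °C. Apical and basolateral solutions analysed by LC-MS/MS (SRM). Papp = Cb·Vb/(C0·A·t).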

[8] = molecular target: T3, Amyloid-beta precursor protein; assay: Inhibitory concentration against beta-amyloid-42 (Abeta42) secretion was evaluated in human neuroglioma cells (H4-APP695NL); assay type: functional, cell-based
In short: (§2)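 H4-APP695NL human neuroglioma cells (APP695 Swedish K595N/M596L) seeded at 2 × 10^5/well and grown 24 h to confluence. Increasing compound concentrations added overnight; DMSO 1% as vehicle. Supernatant Aβ42 or Aβ40 measured by electrochemiluminescence immunoassay: biotinylated 4G8 plus C-terminus-specific rabbit antibodies, captured on streptavidin beads.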
Target sequence in this assay (P05067 18-770 limits assumed): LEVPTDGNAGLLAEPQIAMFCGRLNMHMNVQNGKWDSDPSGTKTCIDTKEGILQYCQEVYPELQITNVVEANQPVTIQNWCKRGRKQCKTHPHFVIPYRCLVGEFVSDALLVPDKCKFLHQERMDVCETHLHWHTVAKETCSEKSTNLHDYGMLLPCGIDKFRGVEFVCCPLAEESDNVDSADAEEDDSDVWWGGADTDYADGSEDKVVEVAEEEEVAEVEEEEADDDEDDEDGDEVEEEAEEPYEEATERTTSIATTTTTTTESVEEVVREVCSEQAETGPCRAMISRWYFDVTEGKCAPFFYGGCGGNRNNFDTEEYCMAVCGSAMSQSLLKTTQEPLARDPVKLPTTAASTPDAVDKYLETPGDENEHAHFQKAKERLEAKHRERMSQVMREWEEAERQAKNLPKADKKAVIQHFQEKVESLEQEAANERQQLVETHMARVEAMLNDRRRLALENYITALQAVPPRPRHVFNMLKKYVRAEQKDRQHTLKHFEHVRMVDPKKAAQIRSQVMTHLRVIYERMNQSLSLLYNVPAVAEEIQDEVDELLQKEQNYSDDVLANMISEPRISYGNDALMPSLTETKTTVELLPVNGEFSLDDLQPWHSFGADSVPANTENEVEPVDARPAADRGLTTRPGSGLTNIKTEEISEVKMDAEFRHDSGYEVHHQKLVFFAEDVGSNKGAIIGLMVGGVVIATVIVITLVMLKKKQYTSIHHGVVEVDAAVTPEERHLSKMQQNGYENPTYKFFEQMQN

[9] = Area under curve after administration to rats at adose of 2.5 mg/kg orally; assay type: ADME, organism-based; set-up: dose 2.5 mg/kg, route oral; details: rat, in vivo, po
[10] = Elimination phase half-life after administration to rats at a dose of 2.5 mg/kg orally; assay type: ADME, organism-based; set-up: dose 2.5 mg/kg, route oral; details: rat, in vivo, po
[11] = Maximal concentration in rats after 0.5 mg/kg intravenous dose; assay type: ADME, organism-based; set-up: dose 0.5 mg/kg, route intravenous; details: rat, in vivo
[12] = Maximal concentration in rats after 2.5 mg/kg oral dose; assay type: ADME, organism-based; set-up: dose 2.5 mg/kg, route oral; details: rat, in vivo
[13] = Area under curve after administration to rats at adose of 0.5 mg/kg intravenously; assay type: ADME, organism-based; set-up: dose 0.5 mg/kg, route intravenous; details: rat, in vivo, iv
[14] = molecular target: T3, Amyloid-beta precursor protein; assay: Inhibition of A beta 40 peptide 100 um
Target sequence in this assay (P05067 whole entry): as the sequence (P05067 whole entry) above

[15] = In vivo steady state metabolic clearance of the compound; details: rat
[16] = Maximum time corresponding to maximum concentration after administration to rats at a dose of 0.5 mg/kg intravenously; assay type: ADME, organism-based; set-up: dose 0.5 mg/kg, route intravenous; details: rat, in vivo, iv
Cytochrome P450 2C19 = Cytochrome P450 2C19 (Homo sapiens, UniProt P33261); assay: Interaction with human cytochrome P450 isoform 2C19 expressed in baculovirus-insect cells; assay type: ADME
In short: (§3)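 Microsomes from baculovirus-insect cells expressing human CYP1A2, 2C9, 2C19, 2D6 or 3A4. Compound serially diluted with an NADPH-regenerating mix (16.3 μM NADP+, 0.83 mM glucose-6-phosphate, 0.83 mM MgCl2, 0.4 U/mL G6PDH). Pre-warmed 10 min at 37 °C, then isoform-specific substrate added in 0.35 M potassium phosphate pH 7.4. Fluorometric read-out; IC50 by nonlinear regression.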

[17] = Concentration ratio in cerebrospinal fluid and plasma; details: rat
[18] = Concentration ratio in cerebrospinal fluid and plasma; LLOQ = lower limit of quantitation; details: rat
Cytochrome P450 1A2 = molecular target: T4, Cytochrome P450 1A2 (Homo sapiens, UniProt P05177); assay: Interaction with human cytochrome P450 isoform 1A2 expressed in baculovirus-insect cells; assay type: ADME; in short: as §3
T4 sequence (P05177 whole entry): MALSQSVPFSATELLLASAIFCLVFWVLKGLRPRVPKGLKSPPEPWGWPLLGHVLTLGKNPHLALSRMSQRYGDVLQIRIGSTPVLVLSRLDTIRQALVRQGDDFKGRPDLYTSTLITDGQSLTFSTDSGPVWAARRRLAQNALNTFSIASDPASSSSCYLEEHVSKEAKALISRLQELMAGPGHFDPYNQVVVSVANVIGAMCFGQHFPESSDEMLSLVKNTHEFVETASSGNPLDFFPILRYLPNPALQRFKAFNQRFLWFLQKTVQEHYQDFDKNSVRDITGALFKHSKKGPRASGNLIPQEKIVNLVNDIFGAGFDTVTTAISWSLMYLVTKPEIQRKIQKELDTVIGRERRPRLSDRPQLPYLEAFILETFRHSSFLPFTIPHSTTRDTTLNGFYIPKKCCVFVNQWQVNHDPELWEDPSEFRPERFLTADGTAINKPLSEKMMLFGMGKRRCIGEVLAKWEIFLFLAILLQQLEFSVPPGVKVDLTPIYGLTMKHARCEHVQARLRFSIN

[19] = molecular target: T3, Amyloid-beta precursor protein; assay: Concentration required to inhibit A beta 40 peptide 100 uM
Target sequence in this assay (P05067 whole entry): as the sequence (P05067 whole entry) above

[20] = Intestinal drug absorption was estimated in vitro using human colon adenocarcinoma (Caco-2) cell monolayers; assay type: ADME; in short: as §1
Cytochrome P450 3A4 [21] = molecular target: T1, Cytochrome P450 3A4; assay: Interaction with human cytochrome P450 isoform 3A4 expressed in baculovirus-insect cells; assay type: ADME; in short: as §3
Cytochrome P450 2C9 [22] = molecular target: T5, Cytochrome P450 2C9 (Homo sapiens, UniProt P11712); assay: Interaction with human cytochrome P450 isoform 2C9 expressed in baculovirus-insect cells at 100 uM; assay type: ADME; in short: as §3
Cytochrome P450 2C9 [23] = molecular target: T5, Cytochrome P450 2C9; assay: Interaction with human cytochrome P450 isoform 2C9 expressed in baculovirus-insect cells; Activation was observed due to interference in assay; assay type: ADME; in short: as §3
[24] = molecular target: T3, Amyloid-beta precursor protein; assay: Concentration required to inhibit A beta 40 peptide; in short: as §2
Target sequence in this assay (P05067 whole entry): as the sequence (P05067 whole entry) above

T5 sequence (P11712 whole entry, canonical isoform): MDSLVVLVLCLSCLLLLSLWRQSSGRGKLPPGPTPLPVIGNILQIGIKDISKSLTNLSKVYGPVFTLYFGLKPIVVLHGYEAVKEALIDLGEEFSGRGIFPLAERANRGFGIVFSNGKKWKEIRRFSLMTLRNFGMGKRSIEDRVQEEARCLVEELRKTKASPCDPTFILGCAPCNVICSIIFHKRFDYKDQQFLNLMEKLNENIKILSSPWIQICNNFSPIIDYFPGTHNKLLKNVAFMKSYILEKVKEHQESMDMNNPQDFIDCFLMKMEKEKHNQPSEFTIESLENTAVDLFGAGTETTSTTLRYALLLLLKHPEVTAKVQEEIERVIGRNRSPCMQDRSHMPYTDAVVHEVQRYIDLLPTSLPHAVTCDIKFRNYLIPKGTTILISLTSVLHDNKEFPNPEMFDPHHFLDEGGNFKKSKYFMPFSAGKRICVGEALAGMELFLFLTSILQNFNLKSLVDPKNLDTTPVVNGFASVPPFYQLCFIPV
T1 sequence (P08684 whole entry, canonical isoform): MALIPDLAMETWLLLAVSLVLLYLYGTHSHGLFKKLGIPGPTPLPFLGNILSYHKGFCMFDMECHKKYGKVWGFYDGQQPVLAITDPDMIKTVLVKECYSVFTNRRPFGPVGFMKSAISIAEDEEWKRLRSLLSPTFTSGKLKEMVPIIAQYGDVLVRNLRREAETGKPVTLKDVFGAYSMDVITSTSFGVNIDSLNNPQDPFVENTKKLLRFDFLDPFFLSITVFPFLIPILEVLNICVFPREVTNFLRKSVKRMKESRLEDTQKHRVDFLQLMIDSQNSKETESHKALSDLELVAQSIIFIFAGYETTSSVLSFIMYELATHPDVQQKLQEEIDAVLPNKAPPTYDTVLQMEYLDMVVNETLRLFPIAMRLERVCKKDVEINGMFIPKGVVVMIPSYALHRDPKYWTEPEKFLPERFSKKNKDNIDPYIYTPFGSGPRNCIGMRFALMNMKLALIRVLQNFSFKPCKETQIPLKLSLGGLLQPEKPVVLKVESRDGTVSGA
Sequence of Cytochrome P450 2C19 (P33261 whole entry, canonical isoform): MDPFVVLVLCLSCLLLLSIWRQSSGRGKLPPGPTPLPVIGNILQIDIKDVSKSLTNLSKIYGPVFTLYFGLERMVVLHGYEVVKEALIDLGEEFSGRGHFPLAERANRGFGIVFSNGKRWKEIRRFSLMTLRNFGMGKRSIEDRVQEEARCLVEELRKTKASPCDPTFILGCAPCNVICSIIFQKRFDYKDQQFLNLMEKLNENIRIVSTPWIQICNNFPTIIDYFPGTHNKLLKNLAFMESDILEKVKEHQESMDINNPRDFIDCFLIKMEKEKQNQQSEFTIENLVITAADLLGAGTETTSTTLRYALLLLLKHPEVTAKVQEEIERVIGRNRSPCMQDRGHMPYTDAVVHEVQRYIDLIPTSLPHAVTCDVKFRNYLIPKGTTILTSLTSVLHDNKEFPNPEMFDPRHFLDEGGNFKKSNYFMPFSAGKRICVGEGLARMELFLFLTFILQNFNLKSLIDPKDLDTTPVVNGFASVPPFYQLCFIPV

Compound `O=C(O)C1(c2ccc(-c3ccc(C4CCCCC4)cc3)c(F)c2)CC1` has an IC50 (Cytochrome P450 3A4 [1]) of 59 µM, an inhibition [2] of 12% and an inhibition [3] of 60%.

In the case of `O=C(O)C1(c2ccc(-c3ccc(C(F)(F)F)cc3)c(F)c2)CC1`, the Clearance [4] is reported as 21.6 mL/day/kg, the half-life [5] is reported as 36.2 h and the Tmax [6] is reported as 4 h. For the same compound, the bioavailability [7] was 90.9%, the Absoption (Caco-2) was “High” and the IC50 [8] was 111 µM. For the same compound, the AUC [9] was 2613 µg/h/mL, the half-life [10] was 32.8 h and the Cmax [11] was 14400 ng/mL. For the same compound, the Cmax [12] was 54900 ng/mL, the inhibition [2] was less than 1% and the AUC [13] was 575 µg/h/mL. It also gave an Inhibition [14] of 22%, a Clearance [15] of 0.52 mL/h and a Tmax [16] of 4.8 min. The IC50 (Cytochrome P450 2C19) was 71 µM, the inhibition [3] was 55% and the Ratio [17] was 1.8%.

In the case of `CC(C(=O)O)c1ccc(-c2ccc(OC3CCCCC3)cc2)c(F)c1` (stereo unspecified), the IC50 [8] is reported as 41 µM, the Ratio [18] is reported as “Below LLOQ” and the inhibition [2] is reported as 20%. For the same compound, the Inhibition (Cytochrome P450 1A2) was greater than 50%, the Clearance [15] was 148 mL/h and the inhibition [19] was 25%. The inhibition [3] was 76%, the Papp [20] was greater than 5 ×10⁻⁶ cm/s and the Inhibition (Cytochrome P450 3A4 [21]) was greater than 50%.

Compound `CC(C(=O)O)c1ccc(-c2csc3ccccc23)c(F)c1` (stereo unspecified) has an IC50 [8] of 83 µM, an inhibition [2] of 68% and an inhibition [3] of 96%. The Papp [20] was greater than 5 ×10⁻⁶ cm/s and the Activation (Cytochrome P450 2C9 [22]) was greater than 50%.

For `CC(C(=O)O)c1ccc(-c2cc(Cl)cc(Cl)c2)c(F)c1` (stereo unspecified), the IC50 [8] was 77 µM, the Activation (Cytochrome P450 2C9 [23]) was greater than 50% and the inhibition [2] was 65%. It also gave an IC50 [24] of 94 µM, an inhibition [3] of 75% and a Papp [20] greater than 5 ×10⁻⁶ cm/s.
